Results as given in ChEMBL document CHEMBL4715911, “Quest for a potent antimalarial drug lead: Synthesis and evaluation of 6,7-dimethoxyquinazoline-2,4-diamines” (Bioorg Med Chem, 2021).

Legend:
[1] = test system: L6; assay: Cytotoxicity against rat L6 cells assessed as reduction in cell viability incubated for 70 hrs by resazurin dye based fluorescence assay; conditions: L6, 70 h
Outline: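 L6 rat skeletal myoblasts seeded at 4000 cells/well in RPMI 1640 with 1% L-glutamine and 10% FBS. Eleven 3-fold drug dilutions (100 to 0.002 µg/mL) added 24 h after seeding, then 70 h incubation. Resazurin added for 2 h. Fluorescence read at ex 536/em 588 nm. IC50 from 4-parameter logistic fit, average of two independent determinations.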

[2] = test system: Plasmodium falciparum; assay: Antimalarial activity against Plasmodium falciparum NF54 assessed as inhibition of parasite growth incubated for 48 hrs by [3H]hypoxanthine incorporation assay based liquid scintillation counting method; assay type: functional, organism-based
Outline: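 ³H-hypoxanthine incorporation against erythrocytic P. falciparum NF54 (drug-sensitive). Culture in hypoxanthine-free RPMI 1640 with HEPES, NaHCO3, neomycin and Albumax, on human A+ red cells at 2.5% hematocrit, 0.3% parasitemia. Eleven 3-fold dilutions spanning 100 to 0.002 µg/mL. 37 °C in 4% CO2/3% O2/93% N2. Label (0.5 µCi) added after 48 h, then a further 24 h. Scintillation counting. IC50 from 4-parameter logistic fit, average of two independent determinations.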

[3] = Selectivity index, ratio of IC50 for cytotoxicity against rat L6 cells to IC50 for antimalarial activity against Plasmodium falciparum NF54; assay type: toxicity, cell-based; conditions: read-out: Ratio IC50
Outline: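 SI calculated as L6 cytotoxicity IC50 divided by P. falciparum NF54 IC50, both measured in parallel in vitro assays.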

[4] = test system: Plasmodium berghei; assay: Antimalarial activity against Plasmodium berghei NK65 infected in ICR mouse assessed as reduction in parasitemia at 58.4 mg/kg, po qd for 4 days by Diff-Quik staining based microscopic method (reference value: 0%); assay type: functional; conditions: 96 h, time 4 day
[5] = test system: Plasmodium berghei; assay: Antimalarial activity against Plasmodium berghei NK65 infected in ICR mouse assessed as animal mean survival days at 58.4 mg/kg, po qd for 4 days (reference value: 6.2 day); assay type: functional; conditions: time 4 day
[6] = test system: Plasmodium berghei; assay: Antimalarial activity against Plasmodium berghei NK65 infected in po dosed ICR mouse assessed as increase in mean survival days for administered for 4 days; assay type: functional, organism-based; conditions: dose 50-100 mg/kg, time 4.0 day
Outline: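 Female ICR mice (25–27 g) infected via tail vein with 2×10^7 P. berghei NK65 parasitized RBC. Oral dosing in 0.5% methyl cellulose at 4 h post-infection, then days 1–3. Survival days recorded and mean survival days compared with vehicle controls. Student's t-test and Kaplan-Meier analysis applied. Mice without parasitemia at day 30 counted as cured.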

[7] = test system: Plasmodium berghei; assay: Antimalarial activity against Plasmodium berghei NK65 infected in ICR mouse assessed as animal mean survival days at 66.3 mg/kg, po qd for 4 days (reference value: 6.2 day); assay type: functional; conditions: time 4 day
[8] = test system: Plasmodium berghei; assay: Antimalarial activity against Plasmodium berghei NK65 infected in ICR mouse assessed as reduction in parasitemia at 66.3 mg/kg, po qd for 4 days by Diff-Quik staining based microscopic method (reference value: 0%); assay type: functional; conditions: 96 h, time 4 day
[9] = test system: Plasmodium berghei; assay: Antimalarial activity against Plasmodium berghei NK65 infected in ICR mouse assessed as animal mean survival days at 63.7 mg/kg, po qd for 4 days (reference value: 6.2 day); assay type: functional; conditions: time 4 day
[10] = test system: Plasmodium berghei; assay: Antimalarial activity against Plasmodium berghei NK65 infected in ICR mouse assessed as reduction in parasitemia at 63.7 mg/kg, po qd for 4 days by Diff-Quik staining based microscopic method (reference value: 0%); assay type: functional; conditions: 96 h, time 4 day
[11] = test system: Plasmodium berghei; assay: Antimalarial activity against Plasmodium berghei NK65 infected in ICR mouse assessed as animal mean survival days at 58.2 mg/kg, po qd for 4 days (reference value: 6.2 +/-0.5 day); assay type: functional; conditions: time 4 day
[12] = test system: Plasmodium berghei; assay: Antimalarial activity against Plasmodium berghei NK65 infected in ICR mouse assessed as reduction in parasitemia at 58.2 mg/kg, po qd for 4 days by Diff-Quik staining based microscopic method (reference value: 0%); assay type: functional; conditions: 96 h, time 4 day
[13] = test system: Plasmodium berghei; assay: Antimalarial activity against Plasmodium berghei NK65 infected in ICR mouse assessed as reduction in parasitemia at 50 mg/kg, po qd for 4 days by Diff-Quik staining based microscopic method (reference value: 0%); assay type: functional; conditions: 96 h, time 4 day
[14] = test system: Plasmodium berghei; assay: Antimalarial activity against Plasmodium berghei NK65 infected in ICR mouse assessed as animal mean survival days at 50 mg/kg, po qd for 4 days (reference value: 6.2 +/- 0.5 day); assay type: functional; conditions: time 4 day
[15] = test system: Plasmodium berghei; assay: Antimalarial activity against Plasmodium berghei NK65 infected in ICR mouse assessed as parasitemia at 50 mg/kg, po qd for 4 days by Diff-Quik staining based microscopic method (reference value: 28.4 +/- 10.2%); assay type: functional; conditions: time 4 day
[16] = test system: Plasmodium berghei; assay: Antimalarial activity against Plasmodium berghei NK65 infected in ICR mouse assessed as reduction in parasitemia at 57 mg/kg, po qd for 4 days by Diff-Quik staining based microscopic method (reference value: 0%); assay type: functional; conditions: 96 h, time 4 day
[17] = test system: Plasmodium berghei; assay: Antimalarial activity against Plasmodium berghei NK65 infected in ICR mouse assessed as animal mean survival days at 57 mg/kg, po qd for 4 days (reference value: 6.2 day); assay type: functional; conditions: time 4 day
[18] = test system: Plasmodium berghei; assay: Antimalarial activity against Plasmodium berghei NK65 infected in ICR mouse assessed as animal mean survival days at 59 mg/kg, po qd for 4 days (reference value: 6.2 day); assay type: functional; conditions: time 4 day
[19] = test system: Plasmodium berghei; assay: Antimalarial activity against Plasmodium berghei NK65 infected in ICR mouse assessed as reduction in parasitemia at 59 mg/kg, po qd for 4 days by Diff-Quik staining based microscopic method (reference value: 0%); assay type: functional; conditions: 96 h, time 4 day

SMILES	IC50 [1] [µM]	IC50 [2] [µM]	selectivity ratio [3]	also measured
CCCCNc1nc(NCc2cccnc2)nc2cc(OC)c(OC)cc12	11.1	0.00217	5120	–
CCNc1nc(NCc2ccccc2)nc2cc(OC)c(OC)cc12	5.44	0.0148	367	–
CCCCNc1ncnc2cc(OC)c(OC)cc12	73.6	4.71	15.6	–
CCCCCCCCNc1nc(Nc2ccncc2)nc2cc(OC)c(OC)cc12.Cl	–	–	–	inhibition in vivo at 58.4 mg/kg [4]: 54.8%; MSD [5]: 7.3 days
CCC(C)Nc1nc(Nc2ccncc2)nc2cc(OC)c(OC)cc12 (stereo not drawn)	47.7	0.00283	16800	–
CCC(CC)Nc1nc(Nc2cccnc2)nc2cc(OC)c(OC)cc12	155	0.019	8190	–
COc1cc2nc(N3CCCC3)nc(NCc3ccccc3)c2cc1OC	9.49	0.00549	1900	–
COc1cc2nc(Nc3cccnc3)nc(Nc3ccccc3C)c2cc1OC	170	0.0206	8250	–
CCCCNc1nc(NCC)c2cc(OC)c(OC)cc2n1	5.29	0.023	230	–
CCCCNc1nc(Nc2ccncc2)nc2cc(OC)c(OC)cc12	105	0.00567	–	–
CCNc1nc(Nc2ccncc2)nc2cc(OC)c(OC)cc12	55.1	0.00307	17900	–
COc1cc2nc(N3CCCC3)nc(NC(C)c3ccccc3)c2cc1OC (stereo not drawn) [listing 1 of 2 here]	–	–	–	Activity [6]: Dose dependent effect
COc1cc2nc(N3CCCC3)nc(NC(C)CCc3ccccc3)c2cc1OC (stereo not drawn)	4.48	0.0073	613	–
COc1cc2nc(Nc3ccncc3)nc(NCc3ccncc3)c2cc1OC.Cl.Cl	–	–	–	MSD [7]: 7.7 days; inhibition in vivo at 66.3 mg/kg [8]: 29.4%
CCCCNc1nc(NCCCOCC)nc2cc(OC)c(OC)cc12	4.46	0.0276	161	–
COc1cc2nc(Nc3ccncc3)nc(NC(C)c3ccccc3)c2cc1OC.Cl.Cl (stereo not drawn)	–	–	–	MSD [9]: 8.3 days; inhibition in vivo at 63.7 mg/kg [10]: 6.6%
CCCCCCCCNc1nc(N2CCCC2)nc2cc(OC)c(OC)cc12	1.48	0.0014	1060	–
COc1cc2nc(Nc3ccncc3)nc(NC(C)C)c2cc1OC	81.4	0.0029	28000	–
CCCCNc1nc(NCCCC)c2cc(OC)c(OC)cc2n1	3.67	0.0021	1750	–
COc1cc2nc(N3CCCC3)nc(N)c2cc1OC	28.2	1.66	17	–
CCCCCCCCNc1nc(Nc2ccncc2)nc2cc(OC)c(OC)cc12	1.76	0.0073	241	–
CCC(CC)Nc1nc(Nc2ccncc2)nc2cc(OC)c(OC)cc12	110	0.0518	2130	–
COc1cc2nc(Nc3ccncc3)nc(NC(C)c3ccccc3)c2cc1OC (stereo not drawn)	62.7	0.0004	156000	–
COc1cc2nc(Nc3ccncc3)nc(Nc3ccccc3C(F)(F)F)c2cc1OC	138	0.0226	6100	–
CCNc1nc(Nc2cccnc2)nc2cc(OC)c(OC)cc12	112	0.00614	18200	–

SMILES	IC50 [1] [µM]	IC50 [2] [µM]	selectivity ratio [3]	also measured
COc1cc2nc(N3CCCC3)nc(N3CCCC3)c2cc1OC	3.96	1.04	3.8	–
CCNc1nc(Cl)nc2cc(OC)c(OC)cc12	52.6	15.8	3.33	–
CCNc1nc(OC)nc2cc(OC)c(OC)cc12	67.3	34.8	1.9	–
COc1cc2nc(Nc3ccncc3)nc(NCc3ccncc3)c2cc1OC	138	0.0309	4470	–
COc1cc2nc(N3CCC(C(N)=O)CC3)nc(NCc3ccccc3)c2cc1OC	4.98	0.18	27.7	–
COc1cc2nc(Nc3ccncc3)nc(NCc3cccnc3)c2cc1OC	138	0.0128	10700	–
CCNc1nc(Nc2ccncc2)nc2cc(OC)c(OC)cc12.Cl	–	–	–	inhibition in vivo at 58.4 mg/kg [4]: 1%; MSD [5]: 7 days
CCCCNc1nc(NCCCC)c2ccccc2n1	3.01	0.121	25.6	–
CCCCNc1nc(NCc2ccncc2)nc2cc(OC)c(OC)cc12	11	0.00816	1360	–
COc1cc2nc(Nc3ccncc3)nc(Nc3ccccc3C)c2cc1OC	213	0.049	4350	–
COc1cc2nc(Nc3ccncc3)nc(NCc3cccnc3)c2cc1OC.Cl.Cl	–	–	–	MSD [7]: 8.7 days; inhibition in vivo at 66.3 mg/kg [8]: 27.1%
COc1cc2nc(N3CCCC3)nc(NC(C)C)c2cc1OC	12.5	–	3430	–
CCCCNc1nc(Nc2cccnc2)nc2cc(OC)c(OC)cc12	150	0.0254	5900	–
CCCCNc1nc(NCc2ccccn2)nc2cc(OC)c(OC)cc12	10.6	0.0109	1000	–
COc1cc2nc(Nc3ccncc3)nc(NC(C)C)c2cc1OC.Cl.Cl	–	–	–	MSD [11]: 8.3 days; inhibition in vivo at 58.2 mg/kg [12]: 39.5%
COc1cc2nc(N3CCCC3)nc(Nc3ccccc3C)c2cc1OC	8.46	0.0329	257	inhibition in vivo at 50 mg/kg [13]: 26.8%; MSD [14]: 6.8 days; Activity [15]: 23.4%
COc1cc2nc(Nc3cccnc3)nc(NC(C)C)c2cc1OC	249	0.0147	16900	–
CCNc1nc(NCCc2ccccc2)nc2cc(OC)c(OC)cc12	1.68	0.017	99	–
CCCCCCCCNc1nc(N2CCCC2)nc2cc(OC)c(OC)cc12.Cl	–	–	–	inhibition in vivo at 57 mg/kg [16]: 48.8%; MSD [17]: 6.7 days
COc1cc2nc(N3CCCC3)nc(NC(C)c3ccccc3)c2cc1OC (stereo not drawn) [listing 2 of 2 here]	4.81	0.01	481	inhibition in vivo at 50 mg/kg [13]: 90.4%; MSD [14]: 19.8 days; Activity [15]: 2.5%
COc1cc2nc(N3CCCC3)nc(NCc3cccnc3)c2cc1OC.Cl	–	–	–	MSD [18]: 8 days; inhibition in vivo at 59 mg/kg [19]: 80.3%
COc1cc2nc(N3CCCC3)nc(NCc3cccnc3)c2cc1OC	27.3	0.0136	2000	–
CCCCNc1nc(NC(C)C)c2cc(OC)c(OC)cc2n1	5.31	0.00314	1690	–
CCCCNc1nc(N2CCCC2)nc2cc(OC)c(OC)cc12	61.8	0.0018	–	inhibition in vivo at 50 mg/kg [13]: 60%; MSD [14]: 6.6 days; Activity [15]: 10.8%
